What was measured:
Type in all cases: functional
Aspergillus niger [1] = assay: Antifungal activity against Aspergillus niger at 500 ug after 24 hrs by paper disc technique; details: read-out: IZ
Procedure, shortened: (§1)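 Potato dextrose agar plates: sterilized base layer overlaid with seeded medium (cooled to 40 °C, spore suspension from ten-day cultures of A. niger, A. flavus, P. notatum and Rhizopus species added), chilled before use. Disc diffusion, incubation at 28 °C; zone read after 24 h from disc centre. I% = (C − T)/C × 100 (C, zone diameter in check; […]). Fluconazole (500 and 1000 µg/ml) as standard.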

Aspergillus niger [2] = assay: Antifungal activity against Aspergillus niger at 500 ug after 24 hrs by paper disc technique relative to control; procedure, shortened: as §1
Aspergillus niger [3] = assay: Antifungal activity against Aspergillus niger at 1000 ug after 24 hrs by paper disc technique; details: read-out: IZ; procedure, shortened: as §1
Aspergillus niger [4] = assay: Antifungal activity against Aspergillus niger at 1000 ug after 24 hrs by paper disc technique relative to control; procedure, shortened: as §1
Aspergillus flavus [5] = assay: Antifungal activity against Aspergillus flavus at 500 ug after 24 hrs by paper disc technique; details: read-out: IZ; procedure, shortened: as §1
Aspergillus flavus [6] = assay: Antifungal activity against Aspergillus flavus at 500 ug after 24 hrs by paper disc technique relative to control; procedure, shortened: as §1
Aspergillus flavus [7] = assay: Antifungal activity against Aspergillus flavus at 1000 ug after 24 hrs by paper disc technique; details: read-out: IZ; procedure, shortened: as §1
Aspergillus flavus [8] = assay: Antifungal activity against Aspergillus flavus at 1000 ug after 24 hrs by paper disc technique relative to control; procedure, shortened: as §1
Rhizopus [9] = assay: Antifungal activity against Rhizopus sp. at 500 ug after 24 hrs by paper disc technique; details: read-out: IZ; procedure, shortened: as §1
Rhizopus [10] = assay: Antifungal activity against Rhizopus sp. at 500 ug after 24 hrs by paper disc technique relative to control; procedure, shortened: as §1
Rhizopus [11] = assay: Antifungal activity against Rhizopus sp. at 1000 ug after 24 hrs by paper disc technique; details: read-out: IZ; procedure, shortened: as §1
Rhizopus [12] = assay: Antifungal activity against Rhizopus sp. at 1000 ug after 24 hrs by paper disc technique relative to control; procedure, shortened: as §1
Penicillium chrysogenum [13] = assay: Antifungal activity against Penicillium notatum sp. at 500 ug after 24 hrs by paper disc technique; details: read-out: IZ; procedure, shortened: as §1
Penicillium chrysogenum [14] = assay: Antifungal activity against Penicillium notatum sp. at 500 ug after 24 hrs by paper disc technique relative to control; procedure, shortened: as §1
Penicillium chrysogenum [15] = assay: Antifungal activity against Penicillium notatum sp. at 1000 ug after 24 hrs by paper disc technique; details: read-out: IZ; procedure, shortened: as §1
Penicillium chrysogenum [16] = assay: Antifungal activity against Penicillium notatum sp. at 1000 ug after 24 hrs by paper disc technique relative to control; procedure, shortened: as §1

Compound `C1=Nn2c(nnc2-c2ccccc2)Nc2nc3ccccc3cc21` has a zone of inhibition at 500 µg/disc (Aspergillus niger [1]) of 39 mm, an Activity (Aspergillus niger [2]) of 53.33% and a zone of inhibition at 1000 µg/disc (Aspergillus niger [3]) of 43 mm. The Activity (Aspergillus niger [4]) was 71.66%, the zone of inhibition at 500 µg/disc (Aspergillus flavus [5]) was 32 mm and the Activity (Aspergillus flavus [6]) was 53.33%. The zone of inhibition at 1000 µg/disc (Aspergillus flavus [7]) was 45 mm, the Activity (Aspergillus flavus [8]) was 70% and the zone of inhibition at 500 µg/disc (Rhizopus [9]) was 30 mm. It also gave an Activity (Rhizopus [10]) of 50%, a zone of inhibition at 1000 µg/disc (Rhizopus [11]) of 30 mm and an Activity (Rhizopus [12]) of 50%. The zone of inhibition at 500 µg/disc (Penicillium chrysogenum [13]) was 44 mm, the Activity (Penicillium chrysogenum [14]) was 73.33% and the zone of inhibition at 1000 µg/disc (Penicillium chrysogenum [15]) was 54 mm. For the same compound, the Activity (Penicillium chrysogenum [16]) was 90%.
`O=[N+]([O-])c1ccc(-c2nnc3n2N=Cc2cc4ccccc4nc2N3)cc1` showed a zone of inhibition at 500 µg/disc (Aspergillus niger [1]) of 22 mm, an Activity (Aspergillus niger [2]) of 33.33% and a zone of inhibition at 1000 µg/disc (Aspergillus niger [3]) of 38 mm. It also gave an Activity (Aspergillus niger [4]) of 63.33%, a zone of inhibition at 500 µg/disc (Aspergillus flavus [5]) of 36 mm and an Activity (Aspergillus flavus [6]) of 60%. For the same compound, the zone of inhibition at 1000 µg/disc (Aspergillus flavus [7]) was 36 mm, the Activity (Aspergillus flavus [8]) was 60% and the zone of inhibition at 500 µg/disc (Rhizopus [9]) was 25 mm. For the same compound, the Activity (Rhizopus [10]) was 41.66%, the zone of inhibition at 1000 µg/disc (Rhizopus [11]) was 26 mm and the Activity (Rhizopus [12]) was 43.33%. The zone of inhibition at 500 µg/disc (Penicillium chrysogenum [13]) was 43 mm, the Activity (Penicillium chrysogenum [14]) was 71.66% and the zone of inhibition at 1000 µg/disc (Penicillium chrysogenum [15]) was 52 mm. For the same compound, the Activity (Penicillium chrysogenum [16]) was 86.66%.
`Cc1ccc2nc3c(cc2c1)C=Nn1c(nnc1-c1ccccc1Cl)N3` was tested, and the zone of inhibition at 500 µg/disc (Aspergillus niger [1]) was 24 mm, the Activity (Aspergillus niger [2]) was 40% and the zone of inhibition at 1000 µg/disc (Aspergillus niger [3]) was 43 mm. It also gave an Activity (Aspergillus niger [4]) of 71.66%, a zone of inhibition at 500 µg/disc (Aspergillus flavus [5]) of 42 mm and an Activity (Aspergillus flavus [6]) of 70.66%. It also gave a zone of inhibition at 1000 µg/disc (Aspergillus flavus [7]) of 32 mm, an Activity (Aspergillus flavus [8]) of 53.33% and a zone of inhibition at 500 µg/disc (Rhizopus [9]) of 28 mm. The Activity (Rhizopus [10]) was 46.66%, the zone of inhibition at 1000 µg/disc (Rhizopus [11]) was 32 mm and the Activity (Rhizopus [12]) was 53.33%. For the same compound, the zone of inhibition at 500 µg/disc (Penicillium chrysogenum [13]) was 44 mm, the Activity (Penicillium chrysogenum [14]) was 73.33% and the zone of inhibition at 1000 µg/disc (Penicillium chrysogenum [15]) was 42 mm. It also gave an Activity (Penicillium chrysogenum [16]) of 70%.
For `Cc1ccc2nc3c(cc2c1)C=Nn1c(nnc1-c1ccc([N+](=O)[O-])cc1)N3`, the zone of inhibition at 500 µg/disc (Aspergillus niger [1]) was 34 mm, the Activity (Aspergillus niger [2]) was 56.66% and the zone of inhibition at 1000 µg/disc (Aspergillus niger [3]) was 40 mm. For the same compound, the Activity (Aspergillus niger [4]) was 66.66%, the zone of inhibition at 500 µg/disc (Aspergillus flavus [5]) was 43 mm and the Activity (Aspergillus flavus [6]) was 71.66%. It also gave a zone of inhibition at 1000 µg/disc (Aspergillus flavus [7]) of 49 mm, an Activity (Aspergillus flavus [8]) of 81.66% and a zone of inhibition at 500 µg/disc (Rhizopus [9]) of 20 mm. The Activity (Rhizopus [10]) was 33.33%, the zone of inhibition at 1000 µg/disc (Rhizopus [11]) was 30 mm and the Activity (Rhizopus [12]) was 50%. The zone of inhibition at 500 µg/disc (Penicillium chrysogenum [13]) was 48 mm, the Activity (Penicillium chrysogenum [14]) was 80% and the zone of inhibition at 1000 µg/disc (Penicillium chrysogenum [15]) was 42 mm. It also gave an Activity (Penicillium chrysogenum [16]) of 70%.
`OC(Cn1cncn1)(Cn1cncn1)c1ccc(F)cc1F` [FLUCONAZOLE] was tested, and the zone of inhibition at 500 µg/disc (Aspergillus niger [1]) was 42 mm, the Activity (Aspergillus niger [2]) was 70% and the zone of inhibition at 1000 µg/disc (Aspergillus niger [3]) was 48 mm. For the same compound, the Activity (Aspergillus niger [4]) was 80%, the zone of inhibition at 500 µg/disc (Aspergillus flavus [5]) was 35 mm and the Activity (Aspergillus flavus [6]) was 58.33%. The zone of inhibition at 1000 µg/disc (Aspergillus flavus [7]) was 42 mm, the Activity (Aspergillus flavus [8]) was 70% and the zone of inhibition at 500 µg/disc (Rhizopus [9]) was 38 mm. The Activity (Rhizopus [10]) was 63.33%, the zone of inhibition at 1000 µg/disc (Rhizopus [11]) was 42 mm and the Activity (Rhizopus [12]) was 70%. It also gave a zone of inhibition at 500 µg/disc (Penicillium chrysogenum [13]) of 52 mm, an Activity (Penicillium chrysogenum [14]) of 86.66% and a zone of inhibition at 1000 µg/disc (Penicillium chrysogenum [15]) of 54 mm. The Activity (Penicillium chrysogenum [16]) was 90%.

— ChEMBL document CHEMBL1806379, “Efficient synthesis of antifungal active 9-substituted-3-aryl-5H,13aH-quinolino[3,2-f][1,2,4]triazolo[4,3-b][1,2,4]triazepines in ionic liquids” (2011)
